{"source": "paper PMC9588738", "about": "(Cancer research, 2022)", "key": {"[1]": {"test_system": "ZR75-PELP1 and MCF7-PELP1 cells", "assay": "QCM chemotaxis cell migration assay", "assay_type": "cell-based, human", "conditions": "10 μM, 12 hours"}, "[2]": {"test_system": "PELP1-shRNA expressing ZR75 cells", "assay": "MTT cell viability assay, PELP1 knockdown cells", "assay_type": "cell-based, human", "conditions": "PELP1 knockdown vs control"}, "PELP1 [3]": {"biological_target": "T1, PELP1 (Homo sapiens, UniProt Q8IZL8)", "assay": "PELP1 degradation by Western blotting", "assay_type": "cell-based", "conditions": "MCF7 cells, MG132 5 μM", "method_in_brief": "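ZR75 and MCF7 cells were exposed to graded test-compound concentrations for 24 h. For the proteasome arm, MCF7 cells received small molecule (10 μM, 4 and 6 h) or peptide (10 μM, 7 h), each ± MG132 (5 μM). Lysis used NP-40/Triton X-100 buffer with protease/phosphatase inhibitors and NEM. PELP1 was normalized to loading control, relative to untreated.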"}, "[4]": {"test_system": "E2 mediated ERE reporter activation", "assay": "ERE-luciferase reporter assay", "assay_type": "cell-based, human", "conditions": "ZR75-PELP1 (PIP1) or ZR75 (SMIP34) cells"}, "[5]": {"test_system": "MCF7-TamR and MCF7-LTLT BC model cells", "assay": "Cell viability of therapy-resistant cells treated with PIP1", "assay_type": "cell-based, human", "conditions": "7 days"}, "PELP1 [6]": {"biological_target": "T1, PELP1", "assay": "Biotin-Avidin pull-down assays", "assay_type": "binding", "conditions": "Biotin-tagged peptides, ZR75 nuclear lysate"}, "ZR75-PELP1 cells": {"test_system": "ZR75-PELP1 cells", "assay": "MTT cell viability assay, ZR75-PELP1 cells", "assay_type": "cell-based, human", "method_in_brief": "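ZR75-PELP1 cells were treated with peptide every 3 days, and MTT absorbance was read at day 7 (n=3). A screen compared ZR75 with ZR75-PELP1 cells.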"}}}
{"substance": "PIP1: PELP1 inhibiting peptide with TAT signal; TAT-PIP1: GRKKRRQRRRGGMVEFRWSCPGRRKAKA (not fully specified; left off: Gal4 activation domain, end not stated, kept)", "values": [{"measurement": "cell migration", "setting": "[1]", "result": "significant decrease in the cell migration"}, {"measurement": "activity when PELP1 is knocked down", "setting": "[2]", "result": "substantially reduced the activity of PIP1"}, {"measurement": "PELP1 degradation in presence of proteasome inhibitor MG132", "setting": "PELP1 [3]", "result": "attenuated PIP1 mediated degradation of PELP1"}, {"measurement": "E2 induced ERE reporter activity", "setting": "[4]", "result": "significantly decreased E2 mediated ERE reporter activation"}, {"measurement": "effect on cell viability of therapy-resistant cells", "setting": "[5]", "result": "significantly reduced the cell viability"}, {"measurement": "relative affinity to bind PELP1 (peptide pull-down)", "setting": "PELP1 [6]", "result": "higher affinity to bind to PELP1 than PIP2"}, {"measurement": "comparison of activity between hits in MTT assays", "setting": "ZR75-PELP1 cells", "result": "more efficient anti-proliferative activity than PIP2"}, {"measurement": "effect on PELP1-mediated proliferation", "setting": "ZR75-PELP1 cells; TAT-tagged peptides every 3 days, read at 7 days", "result": "significantly inhibited PELP1-mediated proliferation"}]}
